Results from PMC4428392 (Anti-Cancer Agents in Medicinal Chemistry, 2014).
Values joined by “and” are separate entries in the source; they are usually repeats but may differ in a detail not shown here. Identical values can stand only once. Like-named read-outs stand apart in the source and are kept apart here.

Assays:
Format in all cases: cell-based, Human
MCF-7 = test: MTT cytotoxicity assay in normoxia and hypoxia, MCF-7
Method in brief: (§1)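 MCF-7 and HCT-116 were grown in DMEM; NCI-H460 in RPMI 1640 plus 10 mM HEPES; all media had 10% FBS, pyruvate and 1.5 g/L bicarbonate. Cells were seeded at 20000/well and grown 24 h at 20% O2, 5% CO2, 37 °C. Serial compound concentrations were then given for 24 h in normoxia, or for 6 h hypoxia (3% O2) followed by 18 h normoxia. MTT was read at 545 nm. IC50 came from linear regression of % inhibition versus log concentration, and HCR = IC50 normoxia/IC50 hypoxia.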

NCI-H460 = test: MTT cytotoxicity assay in normoxia and hypoxia, NCI-H460; settings: for IC50: Homo sapiens; for HCR = IC50 (aerobic)/IC50 (hypoxia): NCI-H460
Method in brief: as §1

HCT-116 = test: MTT cytotoxicity assay in normoxia and hypoxia, HCT-116; settings: for IC50: Homo sapiens
Method in brief: as §1

HCT-116 cells [1] = test: Cell cycle assay by flow cytometry; settings: 24 h
HCT-116 cells [2] = test: ROS analysis by flow cytometry
Method in brief: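 HCT-116 cells were treated with test compound at 15 or 30 µM in normoxia or hypoxia (24 h per methods; legend states 18 h). They were stained with CM-H2DCFDA for 45 min, collected, and analysed on a FACSCalibur flow cytometer. Fluorescence was normalised to solvent control; mean ± SEM, n=3.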

[3] = tested on: caspase 3/7 in HCT-116 cells; test: Caspase 3/7 activity; settings: 30 µM, 24 h; for level of active caspase 3/7: HCT-116, hypoxia, solvent control 7%; for effect on level of active caspase 3/7: HCT-116, normoxia
Method in brief: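 HCT-116 cells were exposed to test compound at 30 µM for 24 h in normoxia or hypoxia. Cells were harvested, washed in PBS, centrifuged (350 g, 5 min) and stained with a FAM-FLICA caspase-3/7 inhibitor kit. Active caspase 3/7 was measured by flow cytometry. Data are mean ± SEM, n=3, compared with solvent control by one-way ANOVA with Tukey post hoc test.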

γ-H2AX in HCT-116 cells = test: Level of γ-H2AX by flow cytometry; settings: 30 µM, 24 h
[4] = tested on: cleaved PARP in HCT-116 cells; test: Level of cleaved PARP by flow cytometry; settings: HCT-116, hypoxia, 30 µM, 24 h
[5] = tested on: γ-H2AX and cleaved PARP in HCT-116 cells; test: Dual-parameter γ-H2AX and cleaved PARP flow cytometry; settings: 30 µM, 24 h
[6] = tested on: co-cultured HUVECs and fibroblasts; test: In vitro tube formation test; settings: 2 μM, 11 days
Method in brief: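 HUVECs were co-cultured with fibroblasts for 11 days in basal medium, solvent-control medium (0.2% DMSO), or solvent medium with test compound at 2 or 20 μM. Medium ± compound was renewed every 3 days, and suramin served as the kit positive control. HUVECs were stained with anti-CD31, and tube area, length, joints and paths were measured by image analyzer over 5 fields. Quadruplicate wells; mean ± SEM, n=4.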

[7] = NCI-H460, 24 h, read-out: Cytotoxicity (IC50) NCI-H460 N
[8] = NCI-H460, read-out: Cytotoxicity (IC50) NCI-H460 H
[9] = HCT-116, 24 h, read-out: Cytotoxicity (IC50) HCT-116 N
[10] = HCT-116, read-out: Cytotoxicity (IC50) HCT-116 H

For [O-][n+]1nc(NCCNc2n[n+]([O-])c3ccccc3[n+]2[O-])nc2ccccc21 [Compound 9a, 3-(2-(1-Oxido-1,2,4-benzotriazin-3-yl)aminoethylamino)-1,2,4-benzotriazine-1,4-dioxide], the “HCR = IC50 (aerobic)/IC50 (hypoxia)” value (MCF-7) was > 6.0, the IC50 (NCI-H460; [7]) was 43.7 ± 12.5 µM and the IC50 (NCI-H460; [8]) was 17.5 ± 4.3 µM. The “HCR = IC50 (aerobic)/IC50 (hypoxia)” value (NCI-H460) was 2.5, the “HCR = hypoxic cytotoxicity ratio IC50 (aerobic)/IC50 (hypoxic)” value (HCT-116; HCT-116) was 3.7 and the IC50 (HCT-116; [9]) was 66.3 ± 16.5 µM. The IC50 (HCT-116; [10]) was 18.1 ± 2.6 µM, the “G1 (%)” value (HCT-116 cells [1]; HCT-116, hypoxia, 15 µM) was 26.2±3.7% and the “G2/M (%)” value (HCT-116 cells [1]; HCT-116, hypoxia, 15 µM) was 31.4% and 31.4±3.2%. For the same compound, the “S (%)” value (HCT-116 cells [1]; HCT-116, hypoxia, 15 µM) was 27.3±4.4%, the “Sub-G1 (%)” value (HCT-116 cells [1]; HCT-116, hypoxia, 15 µM) was 13.1% and 13.1±1.7% and the “G1 (%)” value (HCT-116 cells [1]; HCT-116, hypoxia, 30 µM) was 33.3±2.4%. The “G2/M (%)” value (HCT-116 cells [1]; HCT-116, hypoxia, 30 µM) was 16.7% and 16.7±2.5%, the “S (%)” value (HCT-116 cells [1]; HCT-116, hypoxia, 30 µM) was 25.8±3.8% and the “Sub-G1 (%)” value (HCT-116 cells [1]; HCT-116, hypoxia, 30 µM) was 24.3% and 24.3±2.8%. The “G1 (%)” value (HCT-116 cells [1]; HCT-116, normoxia, 15 µM) was 30.9±2.3%, the “G2/M (%)” value (HCT-116 cells [1]; HCT-116, normoxia, 15 µM) was 51.0% and 51.0±4.2% and the “S (%)” value (HCT-116 cells [1]; HCT-116, normoxia, 15 µM) was 15.0±5.5%. The “Sub-G1 (%)” value (HCT-116 cells [1]; HCT-116, normoxia, 15 µM) was 2.7±0.7%, the “G1 (%)” value (HCT-116 cells [1]; HCT-116, normoxia, 30 µM) was 24.3±4.1% and the “G2/M (%)” value (HCT-116 cells [1]; HCT-116, normoxia, 30 µM) was 58.3% and 58.3±2.8%. The “S (%)” value (HCT-116 cells [1]; HCT-116, normoxia, 30 µM) was 12.9±5.2%, the “Sub-G1 (%)” value (HCT-116 cells [1]; HCT-116, normoxia, 30 µM) was 3.8% and 3.8±1.7% and the “increase of ROS relative to control medium” value (HCT-116 cells [2]; HCT-116, hypoxia, 15 µM) was 46 fold. The “increase of ROS relative to control medium” value (HCT-116 cells [2]; HCT-116, hypoxia, 30 µM) was 60 fold, the “increase of ROS relative to control medium” value (HCT-116 cells [2]; HCT-116, normoxia, 15 µM) was 3.4 fold and the “increase of ROS relative to control medium” value (HCT-116 cells [2]; HCT-116, normoxia, 30 µM) was 5.8 fold. The “level of active caspase 3/7” value [3] was ~55%, the “effect on level of active caspase 3/7” value [3] was “no apparent effect” and the “expression of γ-H2AX” value (γ-H2AX in HCT-116 cells; HCT-116, hypoxia, solvent control 4%) was “around 30%”. The “effect on expression of γ-H2AX” value (γ-H2AX in HCT-116 cells; HCT-116, normoxia) was “no significant effect”, the “cleaved PARP” value [4] was ~45% and the “cells expressing both γ-H2AX and cleaved PARP (upper right quadrant)” value ([5]; HCT-116, hypoxia) was “approximately 11%”. The “cells expressing both γ-H2AX and cleaved PARP (upper right quadrant)” value ([5]; HCT-116, normoxia) was 0.1% and the “reduction of areas, lengths, paths and joints of tube formation” value [6] was 70-80%.
With [O-][n+]1nc(NCCCNc2n[n+]([O-])c3ccccc3[n+]2[O-])nc2ccccc21 [Compound 9b, 3-(3-(1-Oxido-1,2,4-benzotriazin-3-yl)aminopropylamino)-1,2,4-benzotriazine-1,4-dioxide] the IC50 (NCI-H460; [7]) was 44.6 ± 4.3 µM, the IC50 (NCI-H460; [8]) was 21.4 ± 4.8 µM and the “HCR = IC50 (aerobic)/IC50 (hypoxia)” value (NCI-H460) was 2.1. For the same compound, the IC50 (HCT-116; [9]) was 53.8 ± 4.7 µM, the IC50 (HCT-116; [10]) was 28.7 ± 6.7 µM and the “Sub-G1 (%)” value (HCT-116 cells [1]; HCT-116, hypoxia, 15 µM) was 4.3%. For the same compound, the “G1 (%)” value (HCT-116 cells [1]; HCT-116, hypoxia, 30 µM) was 28.1±1.2%, the “G2/M (%)” value (HCT-116 cells [1]; HCT-116, hypoxia, 30 µM) was 30.2±3.9% and the “S (%)” value (HCT-116 cells [1]; HCT-116, hypoxia, 30 µM) was 29.3±4.7%. The “Sub-G1 (%)” value (HCT-116 cells [1]; HCT-116, hypoxia, 30 µM) was 12.2% and 12.2±2.8%, the “Sub-G1 (%)” value (HCT-116 cells [1]; HCT-116, normoxia, 15 µM) was ~2.8% and the “G1 (%)” value (HCT-116 cells [1]; HCT-116, normoxia, 30 µM) was 35.0% and 35.0±5.1%. For the same compound, the “G2/M (%)” value (HCT-116 cells [1]; HCT-116, normoxia, 30 µM) was 48.0% and 48.0±1.9%, the “S (%)” value (HCT-116 cells [1]; HCT-116, normoxia, 30 µM) was 14.3±4.1% and the “Sub-G1 (%)” value (HCT-116 cells [1]; HCT-116, normoxia, 30 µM) was 2.1% and 2.1±0.1%. The “level of active caspase 3/7” value [3] was ~23%, the “effect on level of active caspase 3/7” value [3] was “no apparent effect” and the “reduction of areas, lengths, paths and joints of tube formation” value [6] was 45-50%.
For [O-][n+]1nc(NCCCCNc2n[n+]([O-])c3ccccc3[n+]2[O-])nc2ccccc21 [Compound 9c, 3-(4-(1-Oxido-1,2,4-benzotriazin-1-ium-3-yl)aminobutylamino)-1,2,4-benzotriazine-1,4-dioxide], the IC50 (NCI-H460; [7]) was > 30 µM, the IC50 (NCI-H460; [8]) was > 30 µM and the IC50 (HCT-116; [9]) was > 30 µM. The IC50 (HCT-116; [10]) was > 30 µM.
[O-][n+]1nc(NCCCCCNc2n[n+]([O-])c3ccccc3[n+]2[O-])nc2ccccc21 [Compound 9d, 3-(5-(1-Oxido-1,2,4-benzotriazin-1-ium-3-yl)aminopentylamino)-1,2,4-benzotriazine-1,4-dioxide] was tested, and the IC50 (NCI-H460; [7]) was > 30 µM, the IC50 (NCI-H460; [8]) was > 30 µM and the IC50 (HCT-116; [9]) was > 30 µM. For the same compound, the IC50 (HCT-116; [10]) was > 30 µM.
[O-][n+]1nc(NCCCCCCNc2n[n+]([O-])c3ccccc3[n+]2[O-])nc2ccccc21 [Compound 9e, 3-(6-(1-Oxido-1,2,4-benzotriazin-1-ium-3-yl)aminohexylamino)-1,2,4-benzotriazine-1,4-dioxide] was tested, and the IC50 (NCI-H460; [7]) was > 30 µM, the IC50 (NCI-H460; [8]) was > 30 µM and the IC50 (HCT-116; [9]) was > 30 µM. For the same compound, the IC50 (HCT-116; [10]) was > 30 µM.
In the case of [O-][n+]1nc(NCCCCCCCNc2n[n+]([O-])c3ccccc3[n+]2[O-])nc2ccccc21 [Compound 9f, 3-(7-(1-Oxido-1,2,4-benzotriazin-1-ium-3-yl)aminoheptylamino)-1,2,4-benzotriazine-1,4-dioxide], the IC50 (NCI-H460; [7]) is reported as > 30 µM, the IC50 (NCI-H460; [8]) is reported as > 30 µM and the IC50 (HCT-116; [9]) is reported as > 30 µM. The IC50 (HCT-116; [10]) was > 30 µM.
[O-][n+]1nc(NCCCCCCCCNc2n[n+]([O-])c3ccccc3[n+]2[O-])nc2ccccc21 [Compound 9g, 3-(8-(1-Oxido-1,2,4-benzotriazin-1-ium-3-yl)aminooctylamino)-1,2,4-benzotriazine-1,4-dioxide] was tested, and the IC50 (NCI-H460; [7]) was > 30 µM, the IC50 (NCI-H460; [8]) was > 30 µM and the IC50 (HCT-116; [9]) was > 30 µM. For the same compound, the IC50 (HCT-116; [10]) was > 30 µM.
